Values after ≈ are worked out from the molar mass of the structure shown.
Assays:
[1] = test system: Mycolicibacterium smegmatis; experiment: Anti-tubercular activity against Mycobacterium smegmatis MC2 155 ATCC 700084 after 3 days by microdilution method; format: functional; conditions: MC2 155 ATCC 700084, 72 h
In short: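 M. smegmatis mc2155 grown in MB7H9 + 10% OADC at 37 °C with shaking to OD600 0.8. Inoculum set to 0.5 McFarland, diluted 1:100, and mixed 1:1 with two-fold serial dilutions in MB7H9. Plates incubated 3 days at 37 °C with growth and sterility controls. MIC taken as the lowest concentration with no visible growth.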

[2] = Cytotoxicity against human MDM assessed as cell viability after 3 days by Alamar blue dye-based fluorocytometric analysis relative to control; conditions: 72 h
[3] = test system: Mycobacterium tuberculosis; experiment: Antibacterial activity against Mycobacterium tuberculosis H37Rv ATCC 27294T assessed as isoniazid MIC at 0.25 ug/ml after 7 days by microdilution checkerboard assay; format: functional; conditions: 168 h
In short: (§1)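 Two-dimensional checkerboard in H37Rv at 10^5 CFU/ml in MB7H9/OADC. Partner drug (amikacin, EtBr, isoniazid, ofloxacin or rifampin) two-fold serially diluted across columns 3-11. Test compound two-fold serially diluted down rows 2-6. Plates incubated 7 days at 37 °C, then MTT added overnight. […] Run in triplicate.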

[4] = test system: Mycobacterium tuberculosis; experiment: Antibacterial activity against Mycobacterium tuberculosis H37Rv ATCC 27294T assessed as ethidium bromide MIC at 0.25 ug/ml after 7 days by microdilution checkerboard assay; format: functional; conditions: 168 h; in short: as §1
[5] = test system: Mycobacterium tuberculosis; experiment: Antibacterial activity against Mycobacterium tuberculosis H37Rv ATCC 27294T assessed as ethidium bromide MIC at 0.5 ug/ml after 7 days by microdilution checkerboard assay; format: functional; conditions: 168 h; in short: as §1
[6] = test system: Mycobacterium tuberculosis; experiment: Antibacterial activity against Mycobacterium tuberculosis H37Rv ATCC 27294T assessed as ethidium bromide MIC at 1 ug/ml after 7 days by microdilution checkerboard assay; format: functional; conditions: 168 h; in short: as §1
[7] = test system: Mycobacterium tuberculosis; experiment: Antibacterial activity against Mycobacterium tuberculosis H37Rv ATCC 27294T assessed as ethidium bromide MIC at 2 ug/ml after 7 days by microdilution checkerboard assay; format: functional; conditions: 168 h; in short: as §1
[8] = test system: Mycobacterium tuberculosis; experiment: Antibacterial activity against Mycobacterium tuberculosis H37Rv ATCC 27294T assessed as ethidium bromide MIC at 4 ug/ml after 7 days by microdilution checkerboard assay; format: functional; conditions: 168 h; in short: as §1
[9] = test system: Mycobacterium tuberculosis; experiment: Antibacterial activity against Mycobacterium tuberculosis H37Rv ATCC 27294T assessed as ethidium bromide MIC at 8 ug/ml after 7 days by microdilution checkerboard assay; format: functional; conditions: 168 h; in short: as §1
[10] = test system: Mycobacterium tuberculosis; experiment: Antibacterial activity against Mycobacterium tuberculosis H37Rv ATCC 27294T assessed as ethidium bromide MIC at 16 ug/ml after 7 days by microdilution checkerboard assay; format: functional; conditions: 168 h; in short: as §1
[11] = test system: Mycobacterium tuberculosis; experiment: Antibacterial activity against Mycobacterium tuberculosis H37Rv ATCC 27294T assessed as ofloxacin MIC at 0.25 ug/ml after 7 days by microdilution checkerboard assay; format: functional; conditions: 168 h; in short: as §1
[12] = test system: Mycobacterium tuberculosis; experiment: Antibacterial activity against Mycobacterium tuberculosis H37Rv ATCC 27294T assessed as ofloxacin MIC at 0.5 ug/ml after 7 days by microdilution checkerboard assay; format: functional; conditions: 168 h; in short: as §1
[13] = test system: Mycobacterium tuberculosis; experiment: Antibacterial activity against Mycobacterium tuberculosis H37Rv ATCC 27294T assessed as ofloxacin MIC at 1 ug/ml after 7 days by microdilution checkerboard assay; format: functional; conditions: 168 h; in short: as §1
[14] = test system: Mycobacterium tuberculosis; experiment: Antibacterial activity against Mycobacterium tuberculosis H37Rv ATCC 27294T assessed as ofloxacin MIC at 2 ug/ml after 7 days by microdilution checkerboard assay; format: functional; conditions: 168 h; in short: as §1
[15] = test system: Mycobacterium tuberculosis; experiment: Antibacterial activity against Mycobacterium tuberculosis H37Rv ATCC 27294T assessed as ofloxacin MIC at 4 ug/ml after 7 days by microdilution checkerboard assay; format: functional; conditions: 168 h; in short: as §1
[16] = test system: Mycobacterium tuberculosis; experiment: Antibacterial activity against Mycobacterium tuberculosis H37Rv ATCC 27294T assessed as ofloxacin MIC at 8 ug/ml after 7 days by microdilution checkerboard assay; format: functional; conditions: 168 h; in short: as §1
[17] = test system: Mycobacterium tuberculosis; experiment: Antibacterial activity against Mycobacterium tuberculosis H37Rv ATCC 27294T assessed as ofloxacin MIC at 16 ug/ml after 7 days by microdilution checkerboard assay; format: functional; conditions: 168 h; in short: as §1
[18] = test system: Mycobacterium tuberculosis; experiment: Antibacterial activity against Mycobacterium tuberculosis H37Rv ATCC 27294T assessed as amikacin MIC at 0.25 ug/ml after 7 days by microdilution checkerboard assay; format: functional; conditions: 168 h; in short: as §1
[19] = test system: Mycobacterium tuberculosis; experiment: Antibacterial activity against Mycobacterium tuberculosis H37Rv ATCC 27294T assessed as amikacin MIC at 0.5 ug/ml after 7 days by microdilution checkerboard assay; format: functional; conditions: 168 h; in short: as §1
[20] = test system: Mycobacterium tuberculosis; experiment: Antibacterial activity against Mycobacterium tuberculosis H37Rv ATCC 27294T assessed as amikacin MIC at 1 ug/ml after 7 days by microdilution checkerboard assay; format: functional; conditions: 168 h; in short: as §1
[21] = test system: Mycobacterium tuberculosis; experiment: Antibacterial activity against Mycobacterium tuberculosis H37Rv ATCC 27294T assessed as amikacin MIC at 2 ug/ml after 7 days by microdilution checkerboard assay; format: functional; conditions: 168 h; in short: as §1
[22] = test system: Mycobacterium tuberculosis; experiment: Antibacterial activity against Mycobacterium tuberculosis H37Rv ATCC 27294T assessed as amikacin MIC at 4 ug/ml after 7 days by microdilution checkerboard assay; format: functional; conditions: 168 h; in short: as §1
[23] = test system: Mycobacterium tuberculosis; experiment: Anti-tubercular activity against Mycobacterium tuberculosis H37Rv ATCC 27294T after 7 days by mircodilution method; format: functional; conditions: 168 h
In short: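 H37Rv grown static in MB7H9 + 10% OADC at 37 °C to OD600 0.8, then diluted to about 10^5 cells/ml. Mixed 1:1 with two-fold serial dilutions in MB7H9/OADC and incubated 7 days at 37 °C. MTT added to final 2.5% and plates incubated overnight. MIC is the lowest concentration with no colour change. Run in triplicate.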

[24] = test system: Mycobacterium tuberculosis; experiment: Antibacterial activity against Mycobacterium tuberculosis H37Rv ATCC 27294T assessed as isoniazid MIC at 16 ug/ml after 7 days by microdilution checkerboard assay; format: functional; conditions: 168 h; in short: as §1
[25] = test system: Mycobacterium tuberculosis; experiment: Antibacterial activity against Mycobacterium tuberculosis H37Rv ATCC 27294T assessed as isoniazid MIC at 8 ug/ml after 7 days by microdilution checkerboard assay; format: functional; conditions: 168 h; in short: as §1
[26] = test system: Mycobacterium tuberculosis; experiment: Antibacterial activity against Mycobacterium tuberculosis H37Rv ATCC 27294T assessed as isoniazid MIC at 4 ug/ml after 7 days by microdilution checkerboard; format: functional; conditions: 168 h; in short: as §1
[27] = test system: Mycobacterium tuberculosis; experiment: Antibacterial activity against Mycobacterium tuberculosis H37Rv ATCC 27294T assessed as isoniazid MIC at 2 ug/ml after 7 days by microdilution checkerboard assay; format: functional; conditions: 168 h; in short: as §1
[28] = test system: Mycobacterium tuberculosis; experiment: Antibacterial activity against Mycobacterium tuberculosis H37Rv ATCC 27294T assessed as isoniazid MIC at 1 ug/ml after 7 days by microdilution checkerboard assay; format: functional; conditions: 168 h; in short: as §1
[29] = test system: Mycobacterium tuberculosis; experiment: Antibacterial activity against Mycobacterium tuberculosis H37Rv ATCC 27294T assessed as isoniazid MIC at 0.5 ug/ml after 7 days by microdilution checkerboard assay; format: functional; conditions: 168 h; in short: as §1
[30] = test system: Mycobacterium tuberculosis; experiment: Antibacterial activity against Mycobacterium tuberculosis H37Rv ATCC 27294T assessed as amikacin MIC at 8 ug/ml after 7 days by microdilution checkerboard assay; format: functional; conditions: 168 h; in short: as §1
[31] = test system: Mycobacterium tuberculosis; experiment: Antibacterial activity against Mycobacterium tuberculosis H37Rv ATCC 27294T assessed as amikacin MIC at 16 ug/ml after 7 days by microdilution checkerboard assay; format: functional; conditions: 168 h; in short: as §1
[32] = test system: Mycobacterium tuberculosis; experiment: Antibacterial activity against Mycobacterium tuberculosis H37Rv ATCC 27294T assessed as rifampin MIC at 0.25 ug/ml after 7 days by microdilution checkerboard assay; format: functional; conditions: 168 h; in short: as §1
[33] = test system: Mycobacterium tuberculosis; experiment: Antibacterial activity against Mycobacterium tuberculosis H37Rv ATCC 27294T assessed as rifampin MIC at 0.5 ug/ml after 7 days by microdilution checkerboard assay; format: functional; conditions: 168 h
In short: (§2)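 M. tuberculosis H37Rv grown in MB7H9 + 10% OADC at 37 °C to OD600 0.8; plates inoculated at 10^5 CFU/ml. Rifampicin two-fold serially diluted across columns, test compound two-fold diluted down rows (two-dimensional checkerboard). Sealed, 37 °C for seven days, then MTT added and incubated overnight. MIC read as no colour change. Triplicate.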

[34] = test system: Mycobacterium tuberculosis; experiment: Antibacterial activity against Mycobacterium tuberculosis H37Rv ATCC 27294T assessed as rifampin MIC at 1 ug/ml after 7 days by microdilution checkerboard assay; format: functional; conditions: 168 h; in short: as §2
[35] = test system: Mycobacterium tuberculosis; experiment: Antibacterial activity against Mycobacterium tuberculosis H37Rv ATCC 27294T assessed as rifampin MIC at 2 ug/ml after 7 days by microdilution checkerboard assay; format: functional; conditions: 168 h; in short: as §2
[36] = test system: Mycobacterium tuberculosis; experiment: Antibacterial activity against Mycobacterium tuberculosis H37Rv ATCC 27294T assessed as rifampin MIC at 4 ug/ml after 7 days by microdilution checkerboard assay; format: functional; conditions: 168 h; in short: as §2
[37] = test system: Mycobacterium tuberculosis; experiment: Antibacterial activity against Mycobacterium tuberculosis H37Rv ATCC 27294T assessed as rifampin MIC at 8 ug/ml after 7 days by microdilution checkerboard assay; format: functional; conditions: 168 h; in short: as §2
[38] = test system: Mycobacterium tuberculosis; experiment: Antibacterial activity against Mycobacterium tuberculosis H37Rv ATCC 27294T assessed as rifampin MIC at 16 ug/ml after 7 days by microdilution checkerboard assay; format: functional; conditions: 168 h; in short: as §2

Compound: CCSc1nnc(COc2ccccc2C2=NOC(c3ccc(Cl)cc3Cl)C2)n1NC(C)=O (stereo not drawn)
- MIC [1]: 2 µg/mL (≈ 3.95 µM)
- IC50 [2]: 9.7 µg/mL (≈ 19.2 µM)
- MIC [3]: 0.1 µg/mL
- MIC [4]: 12.5 µg/mL
- MIC [5]: 12.5 µg/mL
- MIC [6]: 12.5 µg/mL
- MIC [7]: 12.5 µg/mL
- MIC [8]: 6.25 µg/mL
- MIC [9]: 1.56 µg/mL
- MIC [10]: 0.39 µg/mL
- MIC [11]: 2 µg/mL
- MIC [12]: 1 µg/mL
- MIC [13]: 1 µg/mL
- MIC [14]: 1 µg/mL
- MIC [15]: 1 µg/mL
- MIC [16]: 1 µg/mL
- MIC [17]: 0.0312 µg/mL
- MIC [18]: 1 µg/mL
- MIC [19]: 1 µg/mL
- MIC [20]: 1 µg/mL
- MIC [21]: 1 µg/mL
- MIC [22]: 1 µg/mL
- MIC [23]: 8 µg/mL (≈ 15.8 µM)
- MIC [24]: 0.00156 µg/mL
- MIC [25]: 0.025 µg/mL
- MIC [26]: 0.1 µg/mL
- MIC [27]: 0.1 µg/mL
- MIC [28]: 0.1 µg/mL
- MIC [29]: 0.1 µg/mL
- MIC [30]: 0.25 µg/mL
- MIC [31]: 0.0312 µg/mL
- MIC [32]: 1 µg/mL
- MIC [33]: 0.5 µg/mL
- MIC [34]: 0.5 µg/mL
- MIC [35]: 0.25 µg/mL
- MIC [36]: 0.125 µg/mL
- MIC [37]: 0.0312 µg/mL
- MIC [38]: 0.0156 µg/mL

Reference: ChEMBL document CHEMBL3758168, “Hybrid triazoles: Design and synthesis as potential dual inhibitor of growth and efflux inhibition in tuberculosis” (Eur J Med Chem, 2016)
